Test results reported in PMC7693203 (Epilepsia, 2020).
Where two headings read alike, the source gives them in different places. Marks after values point to notes of the source that are not given here.

Legend:
CYP3A4 [1] = biological target: T1, CYP3A4 (Homo sapiens, UniProt P08684); settings: result in words
CYP3A4/2C19 [2] = assay: clinical; settings: human, in vivo, 750 mg
CYP3A4 [3] = biological target: T1, CYP3A4; assay: clinical; settings: in vivo, 750 mg
[4] = not given; remark: listed apart in the source
CYP2C19 [5] = biological target: T2, CYP2C19 (Homo sapiens, UniProt P33261); settings: human liver microsomes; result in words; cited from earlier work
T2 sequence (P33261 whole entry): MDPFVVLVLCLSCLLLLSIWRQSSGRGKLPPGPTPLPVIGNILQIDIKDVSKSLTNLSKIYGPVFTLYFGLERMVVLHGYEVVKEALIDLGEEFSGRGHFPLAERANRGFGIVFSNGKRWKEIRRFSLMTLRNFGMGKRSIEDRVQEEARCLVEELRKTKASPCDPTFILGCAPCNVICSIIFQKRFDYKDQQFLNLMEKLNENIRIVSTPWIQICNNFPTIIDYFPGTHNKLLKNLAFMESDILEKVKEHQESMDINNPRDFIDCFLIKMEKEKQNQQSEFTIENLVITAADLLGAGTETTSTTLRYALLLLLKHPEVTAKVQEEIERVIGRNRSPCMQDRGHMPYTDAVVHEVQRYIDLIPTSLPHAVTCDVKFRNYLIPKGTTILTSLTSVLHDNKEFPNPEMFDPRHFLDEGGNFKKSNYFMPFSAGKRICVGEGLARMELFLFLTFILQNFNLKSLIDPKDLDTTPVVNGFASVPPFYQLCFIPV

CYP3A4/2C19 [6] = settings: result in words
UGT1A9 = settings: in vitro; result in words; cited from earlier work
[7] = cited from earlier work; for Abdominal pain / Chromaturia / Diarrhea / Fatigue / Flatulence / Headache / Hepatic enzyme increased / Nausea / Somnolence: healthy volunteers
[8] = result in words; cited from earlier work
CYP3A4 [9] = biological target: T1, CYP3A4; settings: result in words, cited from earlier work
[10] = steady-state CBD, healthy volunteers; result in words; cited from earlier work
[11] = cited from earlier work
[12] = Other safety parameters for all six trials; type: in vivo, human; settings: result in words
Procedure, shortened: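 Safety was assessed in open-label, fixed-sequence phase 1 trials in healthy volunteers and in randomized, double-blind, placebo-controlled phase 2 trials in epilepsy patients. Assessments covered treatment-emergent adverse events, clinical laboratory evaluations, vital signs, 12-lead ECGs, physical examinations and the C-SSRS questionnaire. The safety population comprised subjects given at least one dose. In CYP3A4 trials, volunteers also needed at least one postdose assessment.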

[13] = not given; remark: listed apart in the source
CYP2C19 [14] = biological target: T2, CYP2C19; assay: clinical; settings: in vivo, 750 mg
[15] = trial 17028, healthy volunteers, N = 16
[16] = trial 17074, healthy volunteers, N = 16
[17] = trial 1543, healthy volunteers, N = 77
[18] = trial 1543 groups 1 + 2 (DDI CLB), n = 27
[19] = trial 1543 groups 3 + 4 (DDI STP), n = 24
[20] = trial 1543 groups 5 + 6 (DDI VPA), n = 26
[21] = trial 1447, patients with epilepsy, N = 28
[22] = trial 1447, patients with epilepsy, N = 34
[23] = trial 17075, healthy volunteers, N = 32

T1 sequence (P08684 whole entry): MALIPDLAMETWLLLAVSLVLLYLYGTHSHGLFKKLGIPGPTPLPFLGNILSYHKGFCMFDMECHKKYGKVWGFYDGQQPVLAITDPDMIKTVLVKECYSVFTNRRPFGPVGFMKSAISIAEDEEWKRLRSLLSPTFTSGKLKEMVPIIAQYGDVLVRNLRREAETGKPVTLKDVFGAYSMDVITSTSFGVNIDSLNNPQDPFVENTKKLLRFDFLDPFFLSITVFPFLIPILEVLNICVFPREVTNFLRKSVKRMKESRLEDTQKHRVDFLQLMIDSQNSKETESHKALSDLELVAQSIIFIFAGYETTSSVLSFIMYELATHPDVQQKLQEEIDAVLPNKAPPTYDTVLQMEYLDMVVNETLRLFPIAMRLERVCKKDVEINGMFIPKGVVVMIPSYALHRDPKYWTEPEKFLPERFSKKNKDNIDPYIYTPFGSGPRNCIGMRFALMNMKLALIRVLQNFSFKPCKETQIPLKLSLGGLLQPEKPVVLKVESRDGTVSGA

Structure (SMILES): C=C(C)[C@@H]1CCC(C)=C[C@H]1c1c(O)cc(CCCCC)cc1O [CBD, cannabidiol]
- elevation in AST levels observed (trial 17028): four
- elevations in alanine aminotransferase levels observed (trial 17028): three
- AEs leading to withdrawal [15]: 2 (13) n (%)
- Abdominal pain [15]: 2 (13) n (%)
- Chromaturia [15]: 0 (0) n (%)
- Death [15]: 0 (0) n (%)
- Diarrhea [15]: 6 (38) n (%)
- Fatigue [15]: 3 (19) n (%)
- Flatulence [15]: 0 (0) n (%)
- Headache [15]: 4 (25) n (%)
- Hepatic enzyme increased [15]: 4 (25) n (%)
- Nausea [15]: 2 (13) n (%)
- Patient with at least 1 AE [15]: 15 (94) n (%)
- Serious AEs [15]: 0 (0) n (%)
- Severe AEs [15]: 0 (0) n (%)
- Somnolence [15]: 5 (31) n (%)
- healthy volunteers with elevations in transaminase levels reported as AEs (trial 17028, of 16): 25%
- healthy volunteers reporting AEs (trial 17028, of 16, CBD as multiple doses): 94%
- clearance with concomitant ITC (CYP3A4 [1]): unaffected
- effect of concomitant steady‐state ITC on exposure (CYP3A4 [1]): did not affect
- t ½ with concomitant ITC (CYP3A4 [1]): unaffected
- half-life (CYP3A4/2C19 [2]): 32.5 h
- half-life (CYP3A4 [3]): 56.8 h
- AEs leading to withdrawal [4, 16]: 0 (0) n (%)
- Abdominal pain [4, 16]: 0 (0) n (%)
- Death [4, 16]: 0 (0) n (%)
- Diarrhea [4, 16]: 3 (19) n (%)
- Fatigue [4, 16]: 0 (0) n (%)
- Flatulence [4, 16]: 0 (0) n (%)
- Headache [4, 16]: 2 (13) n (%)
- Hepatic enzyme increased [4, 16]: 0 (0) n (%)
- Nausea [4, 16]: 4 (25) n (%)
- Patient with at least 1 AE [4, 16]: 16 (100) n (%)
- Serious AEs [4, 16]: 0 (0) n (%)
- Severe AEs [4, 16]: 0 (0) n (%)
- Somnolence [4, 16]: 4 (25) n (%)
- Chromaturia ([4]; trial 17074, healthy volunteers, N = 16, rifampicin coadministered): 13 (81) n (%)
- healthy volunteers reporting AEs ([4]; trial 17074, overall, 16 subjects, CBD as two single doses): 100%
- healthy volunteers reporting AEs ([4]; trial 17074, after CBD alone, during RIF treatment, or after CBD and RIF, of 16): 44%
- elevations in transaminase levels as AEs or laboratory evaluations ([4]; trial 17074, result in words): no reports
- inhibition of CYP2C19 (CYP2C19 [5]): potently inhibits
- t ½ with concomitant RIF (CYP3A4/2C19 [6]): unaffected
- inhibition of UGT1A9 (UGT1A9): potently inhibits
- AEs leading to withdrawal [7, 17]: 6 (8) n (%)
- Death [7, 17]: 0 (0) n (%)
- Patient with at least 1 AE [7, 17]: 72 (94) n (%)
- Serious AEs [7, 17]: 0 (0) n (%)
- Severe AEs [7, 17]: 2 (3) n (%)
- subjects who experienced an AE of rash ([7]; trial 1543, of 77, early in the trial): 12%
- healthy volunteers who experienced an AE ([7]; trial 1543, of 77): 94%
- elevations in transaminase levels as AEs or laboratory evaluations ([7]; trial 1543, result in words): no reports
- Abdominal pain [7, 18]: 7 (26) n (%)
- Chromaturia [7, 18]: 0 (0) n (%)
- Diarrhea [7, 18]: 7 (26) n (%)
- Fatigue [7, 18]: 14 (52) n (%)
- Flatulence [7, 18]: 0 (0) n (%)
- Headache [7, 18]: 13 (48) n (%)
- Hepatic enzyme increased [7, 18]: 0 (0) n (%)
- Nausea [7, 18]: 8 (30) n (%)
- Somnolence [7, 18]: 5 (19) n (%)
- Abdominal pain [7, 19]: 7 (29) n (%)
- Chromaturia [7, 19]: 0 (0) n (%)
- Diarrhea [7, 19]: 13 (54) n (%)
- Fatigue [7, 19]: 8 (33) n (%)
- Flatulence [7, 19]: 6 (25) n (%)
- Headache [7, 19]: 9 (38) n (%)
- Hepatic enzyme increased [7, 19]: 0 (0) n (%)
- Nausea [7, 19]: 6 (25) n (%)
- Somnolence [7, 19]: 8 (33) n (%)
- Abdominal pain [7, 20]: 7 (27) n (%)
- Chromaturia [7, 20]: 0 (0) n (%)
- Diarrhea [7, 20]: 15 (58) n (%)
- Fatigue [7, 20]: 14 (54) n (%)
- Flatulence [7, 20]: 1 (4) n (%)
- Headache [7, 20]: 8 (31) n (%)
- Hepatic enzyme increased [7, 20]: 0 (0) n (%)
- Nausea [7, 20]: 8 (31) n (%)
- Somnolence [7, 20]: 7 (27) n (%)
- PPB when VPA and CBD are combined in vitro [8]: not affected
- inhibition of CYP3A4 (CYP3A4 [9]; human liver microsomes): potently inhibits
- inhibition of CYP3A4 (CYP3A4 [9]; in vitro data): potent inhibitor
- effect of concomitant STP on exposure [10]: no effect
- effect of concomitant VPA on exposure [10]: did not affect
- patients with epilepsy reporting AEs ([11]; trial 1447, of 34): 68%
- Abdominal pain [11, 21]: 0 (0) n (%)
- Chromaturia [11, 21]: 0 (0) n (%)
- Diarrhea [11, 21]: 16 (57) n (%)
- Fatigue [11, 21]: 3 (11) n (%)
- Flatulence [11, 21]: 0 (0) n (%)
- Headache [11, 21]: 0 (0) n (%)
- Hepatic enzyme increased [11, 21]: 0 (0) ^e n (%)
- Nausea [11, 21]: 4 (14) n (%)
- Somnolence [11, 21]: 1 (4) n (%)
- AEs leading to withdrawal [11, 22]: 2 (6) n (%)
- Death [11, 22]: 0 (0) n (%)
- Patient with at least 1 AE [11, 22]: 23 (68) n (%)
- Serious AEs [11, 22]: 2 (6) n (%)
- Severe AEs [11, 22]: 1 (3) n (%)
- elevations in transaminase levels reported as AEs ([11]; trial 1447): three
- instances that met Hy’s law criteria for potential drug‐induced liver injury [12]: no instances
- suicidal ideation or behavior by C‐SSRS [12]: No suicidal ideation or behavior
- AEs leading to withdrawal [13, 23]: 0 (0) n (%)
- Abdominal pain [13, 23]: 2 (6) n (%)
- Chromaturia [13, 23]: 0 (0) n (%)
- Death [13, 23]: 0 (0) n (%)
- Diarrhea [13, 23]: 3 (9) n (%)
- Fatigue [13, 23]: 2 (6) n (%)
- Flatulence [13, 23]: 0 (0) n (%)
- Headache [13, 23]: 6 (19) n (%)
- Hepatic enzyme increased [13, 23]: 0 (0) ^c n (%)
- Nausea [13, 23]: 2 (6) n (%)
- Patient with at least 1 AE [13, 23]: 20 (63) n (%)
- Serious AEs [13, 23]: 0 (0) n (%)
- Severe AEs [13, 23]: 0 (0) n (%)
- Somnolence [13, 23]: 3 (9) n (%)
- healthy volunteers reporting AEs ([13]; trial 17075, overall, 32 subjects, CBD as two single doses): 63%
- healthy volunteers reporting AEs ([13]; trial 17075 FLU arm, overall, of 16): 44%
- healthy volunteers reporting AEs ([13]; trial 17075 ITC arm, overall, of 16): 81%
- half-life (CYP2C19 [14]): 51.2 h
